Results published in ChEMBL document CHEMBL3046072, “Plant P5C reductase as a new target for aminomethylenebisphosphonates” (J Agric Food Chem, 2007).

Target: T1, Pyrroline-5-carboxylate reductase (Arabidopsis thaliana, UniProt P54904)
T1 sequence (P54904 whole entry): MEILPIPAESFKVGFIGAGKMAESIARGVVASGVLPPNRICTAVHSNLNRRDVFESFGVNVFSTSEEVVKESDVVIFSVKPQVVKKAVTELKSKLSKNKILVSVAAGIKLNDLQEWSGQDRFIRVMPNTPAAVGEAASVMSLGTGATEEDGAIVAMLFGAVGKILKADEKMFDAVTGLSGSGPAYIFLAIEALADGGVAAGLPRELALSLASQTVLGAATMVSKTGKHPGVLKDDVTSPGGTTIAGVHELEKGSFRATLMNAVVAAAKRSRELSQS
Experiment: Inhibition of Arabidopsis thaliana P5C reductase catalytic activity
Details: read-out: I50
Procedure, shortened: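 P5C reductase partially purified from A. thaliana Columbia suspension-cultured cells by ammonium sulfate cut and two DEAE-Sephacel steps. Assay at 35 °C: 100 mM Tris-HCl pH 8.0, 0.1 mM MgCl2, 2 mM DL-P5C, 0.25 mM NADH. Read as NADH oxidation at 340 nm, or as P5C loss by ninhydrin at 535 nm. Inhibitor neutralised to pH 7.4, tested over 0.010–5 mM. I50 from regression of % control activity versus log concentration.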

O=P(O)(O)C(Nc1cc(Cl)cc(Cl)c1)P(=O)(O)O [(3,5-DICHLOROPHENYLAMINO)METHYLENEDIPHOSPHONIC ACID]
IC50: 77 µM
